Screens: PubChem, The Scripps Research Institute Molecular Screening Center
CTSL1 counter = Fasciola hepatica cathepsin L1 inhibitors, primary screen, counter-screen for PFM18AAP inhibitor project, biochemical, QFRET, fluorogenic peptide substrate; recombinant F. hepatica cathepsin L1, Z-Leu-Arg-MCA fluorescence; inhibition, % at 5.96 µM; 300,000 tested, 0.49% active; AID 1906, 2009;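 active = inhibition above the mean of all tested compounds plus 3 SD, set per screening campaign, cut at about 17% in these data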;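 note: 0% = plate median of test compound wells and 100% = 1 µM Z-Phe-Ala-diazomethylketone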
GSTO1 counter = inhibitors of recombinant GSTO1, primary screen, counter-screen for RBBP9 inhibitor project, biochemical, fluorescence polarization | Glutathione S-transferase omega-1 (Homo sapiens), P78417 | activity-based probe fluorescence polarization | inhibition, % at 5.96 µM | 300,000 tested, 1.1% active | AID 1974, 2009;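 active = inhibition above the campaign mean inhibition plus 3 SD, cut at about 35% in these data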;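 note: 0% = GSTO1-1 with DMSO and 100% = wells lacking GSTO1-1 enzyme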
Target sequence (P78417 whole entry, looked up): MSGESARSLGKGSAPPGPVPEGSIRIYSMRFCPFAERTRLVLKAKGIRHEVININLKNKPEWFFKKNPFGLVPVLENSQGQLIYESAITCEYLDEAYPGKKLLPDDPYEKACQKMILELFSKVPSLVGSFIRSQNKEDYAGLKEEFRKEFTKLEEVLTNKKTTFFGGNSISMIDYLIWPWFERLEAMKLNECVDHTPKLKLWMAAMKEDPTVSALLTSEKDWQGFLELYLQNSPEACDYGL
PAD4 inh = human PAD4 inhibitors, primary screen, biochemical, fluorescence polarization, 1536-well format; recombinant PAD4, RCA probe fluorescence polarization; inhibition, % at 6.36 µM; 330,000 tested, 0.41% active;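 active = percent inhibition above a cutoff equal to the mean of all tested compounds plus 3 SD, cut at about 15% in these data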;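 note: 0% = PAD4 with RCA probe and DMSO and 100% = probe without PAD4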
PRMT1 FP inh = PRMT1 methyltransferase inhibitors, primary screen, biochemical, fluorescence polarization; Protein arginine N-methyltransferase 1 (Homo sapiens), Q99873; recombinant PRMT1, activity-based probe fluorescence polarization; inhibition, % at 2.79 µM; 370,000 tested, 1.3% active; AID 652257, 2013;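 active = inhibition above about 21% made by adding two undisclosed values, limit read from the data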
TDP2 inh = human TDP2 enzyme inhibitors, primary screen, biochemical, epi absorbance, recombinant enzyme; Tyrosyl-DNA phosphodiesterase 2 (Homo sapiens), O95551; T5PNP hydrolysis, p-nitrophenol absorbance 415 nm; inhibition, % at 12.8 µM; 370,000 tested, 0.34% active; AID 720702, 2013;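 active = inhibition above the mean of all tested compounds plus 3 SD, set per campaign, cut at about 25% in these data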;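 note: 0% = DMSO with enzyme and 100% = buffer with substrate but no TDP2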
Target sequence (O95551 whole entry, looked up): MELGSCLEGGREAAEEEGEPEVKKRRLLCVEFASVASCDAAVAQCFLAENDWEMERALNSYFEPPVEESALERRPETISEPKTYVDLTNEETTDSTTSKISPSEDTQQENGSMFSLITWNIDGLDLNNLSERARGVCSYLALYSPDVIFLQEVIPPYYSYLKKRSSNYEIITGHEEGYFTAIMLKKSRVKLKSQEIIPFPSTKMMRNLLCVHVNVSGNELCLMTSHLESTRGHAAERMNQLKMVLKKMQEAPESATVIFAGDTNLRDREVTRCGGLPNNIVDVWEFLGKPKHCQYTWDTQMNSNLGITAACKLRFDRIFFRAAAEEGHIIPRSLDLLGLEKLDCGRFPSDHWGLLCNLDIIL
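Test system: human TDP2 enzyme; Input: 120 nM TDP2 per well; Buffer or medium: Mg2+-containing Tris-HCl buffer, pH 7.5; Reagent: 5 mM T5PNP; Dosing: 12.8 µM single point, 1% DMSO; Incubation: reaction 2 h, 37 °C; Detection: p-Nitrophenol epi absorbance; Read-out: % inhibition relative to enzyme-containing and enzyme-free wells; Replicates: single well per compound.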
GSTO1 inh conf = GSTO1 inhibitor hit confirmation, counter-screen for RBBP9 inhibitor project, biochemical, fluorescence polarization, triplicate. shares compounds with GSTO1 counter. inhibition, % at 5.96 µM. AID 2176, 2009. recombinant GSTO1, probe fluorescence polarization. 2,400 tested, 54% active;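 active = inhibition above the primary screen's cutoff, its mean inhibition plus 3 SD, cut at about 35% in these data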;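 note: loss of polarization as inhibitors block binding of rhodamine sulfonate ester activity probe; 0% = GSTO1 with DMSO and 100% = wells lacking GSTO1 enzyme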
PAD4 confirm = human PAD4 inhibitors, confirmation, biochemical, fluorescence polarization; recombinant PAD4, RCA probe fluorescence polarization; shares compounds with PAD4 inh; inhibition, % at 6.36 µM; 1,200 tested, 28% active;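 active = mean inhibition across replicates above the hit cutoff set by the earlier primary screen, cut at about 15% in these data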;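 note: inhibitors block active-site labeling by the probe so polarization falls; 0% = PAD4 with probe and DMSO and 100% = probe without PAD4 enzyme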
TDP2 inh conf = human TDP2 enzyme inhibitors, retest, confirmation, biochemical, epi absorbance, recombinant enzyme; inhibition, % at 12.8 µM; 1,100 tested, 22% active; absorbance read-out; AID 743263, 2014; shares compounds with TDP2 inh; in the data active = inhibition above about 25%;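 note: 0% = vehicle with enzyme and 100% = no enzyme buffer only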
* hit, by the source's call. Hits are enriched below; roughly 2.5% of the tested compounds scored in any of these assays.

O=C(c1sccc1Cl)N1CCC(n2nnc3ncccc32)CC1 was read as PRMT1 FP inh -4 and TDP2 inh 1.
Screening COC(=O)C[C@H]1CC[C@H]2[C@H](COc3ccc(NS(=O)(=O)c4cccc(F)c4)cc3C(=O)N2C)O1 returned PRMT1 FP inh -1 and TDP2 inh -1.
For Cc1[nH][nH]c(=O)c1C(c1c(C)[nH][nH]c1=O)c1cn(Cc2ccc(Cl)c(Cl)c2)c2ccccc12 the results were CTSL1 counter 10, GSTO1 counter 66*, PAD4 inh 33*, PRMT1 FP inh 6, TDP2 inh 44*, GSTO1 inh conf 56*, PAD4 confirm -6 and TDP2 inh conf 27*.
For O=c1cc(-c2ccc(F)cc2)[nH][nH]1 the results were CTSL1 counter -1, GSTO1 counter 41*, PAD4 inh 59*, PRMT1 FP inh -2, TDP2 inh 55*, GSTO1 inh conf 7, PAD4 confirm -3 and TDP2 inh conf 8.
`O=Cc1ccc(-c2nc3ccccc3s2)o1` gave CTSL1 counter 1, GSTO1 counter 1, PAD4 inh 1, PRMT1 FP inh 3 and TDP2 inh 10.
`CCOc1ccccc1C(=O)Nc1ccc(C(=O)NCC2COc3ccccc3O2)cc1` (stereo unspecified) gave PRMT1 FP inh 2 and TDP2 inh 8.
O=c1cc(-c2ccccc2)[nH][nH]1 was read as CTSL1 counter 1, GSTO1 counter 38*, PAD4 inh 35*, PRMT1 FP inh 0, TDP2 inh 59*, GSTO1 inh conf 2, PAD4 confirm 7 and TDP2 inh conf 4.
Cc1ccc(NC2=C(N3CCCCC3)C(=O)c3ccccc3C2=O)cc1 was read as CTSL1 counter 34*, GSTO1 counter 65*, PAD4 inh -3, PRMT1 FP inh 7, TDP2 inh 56*, GSTO1 inh conf 46* and TDP2 inh conf 61*.
`CC(=O)Nc1ccc(S(=O)(=O)NC2=C(N3CCN(Cc4ccccc4)CC3)C(=O)c3ccccc3C2=O)cc1` gave CTSL1 counter 0, GSTO1 counter 22, PAD4 inh -21, PRMT1 FP inh -2 and TDP2 inh 13.
Screening OC(c1ccccc1)(c1ccccc1)C1CCN(CCCNc2cccc(OC(F)(F)F)c2)CC1 returned PRMT1 FP inh 1 and TDP2 inh -16.
COC(=O)CCC(=O)OC1(C)C(=O)C=C2C=C(c3ccsc3)OC=C2C1=O (stereo unspecified) was read as CTSL1 counter -2, GSTO1 counter 32 and PAD4 inh -14.
O=C(N/N=C/c1ccc(-c2ccccc2[N+](=O)[O-])o1)c1cccnc1 was read as CTSL1 counter 2, GSTO1 counter 51*, PAD4 inh 5, PRMT1 FP inh 1, TDP2 inh 36*, GSTO1 inh conf 7 and TDP2 inh conf 16.
`CC1=NN(c2ccccc2)C(=O)/C1=C\c1cc(C)n(-c2ccccc2)c1C` gave CTSL1 counter 0, GSTO1 counter 13, PAD4 inh -3, PRMT1 FP inh -1 and TDP2 inh 0.
`COC(=O)CCC(=O)OC1(C)C(=O)C=C2C=C(C3CC3)N(C3CC3)C=C2C1=O` (stereo unspecified) gave CTSL1 counter 2, GSTO1 counter 52*, PAD4 inh 25*, PRMT1 FP inh 11, TDP2 inh 38*, GSTO1 inh conf 20, PAD4 confirm -5 and TDP2 inh conf 10.
For CCCCCN1CCCCC(NC(=O)CSc2ccccc2)C1=O (stereo unspecified) the results were PRMT1 FP inh 1 and TDP2 inh 8.
Screening Cc1ccc(OCCC(=O)OCC(=O)c2c(N)n(CC(C)C)c(=O)n(C)c2=O)cc1 returned PAD4 inh -4, PRMT1 FP inh 2 and TDP2 inh 5.
`N#CC1=C(N)Oc2n[nH]c(-c3cccs3)c2C1c1ccncc1` (stereo unspecified) gave CTSL1 counter 3, GSTO1 counter 34, PAD4 inh -11, PRMT1 FP inh -2 and TDP2 inh 16.
For O=C1C=C(Nc2ccccc2O)c2ccccc2C1=O the results were CTSL1 counter 22*, GSTO1 counter 72*, PAD4 inh 65*, PRMT1 FP inh 12, TDP2 inh 61*, GSTO1 inh conf 74*, PAD4 confirm 31* and TDP2 inh conf 54*.
Screening O=C(NC1=N[C@@]2(C=C3CCCCC3n3c(=O)n(-c4ccccc4)c(=O)n32)[C@H](Cc2ccccc2)N1Cc1ccccc1)c1ccccc1 (stereo partly specified) returned PRMT1 FP inh 1 and TDP2 inh 1.
Screening COc1ccc(/C=C2/C(=O)N(Cc3ccccc3)N=C2C)cc1 returned CTSL1 counter 0, GSTO1 counter 40*, PAD4 inh 4, PRMT1 FP inh -2, TDP2 inh 71*, GSTO1 inh conf 7 and TDP2 inh conf 14.
Screening O=C(COc1ccc(Cl)cc1)Nc1ncc([N+](=O)[O-])s1 returned PRMT1 FP inh -1 and TDP2 inh -21.
Screening CCCCNC(=O)C[C@H]1C[C@@]2(C(=O)OC)C(=C[C@H](C3CCCC3)O[C@@H]2C)N(Cc2cccc3ccccc23)C1=O returned PRMT1 FP inh 1 and TDP2 inh -12.
For O=C(Nc1ccccc1Cl)c1ccccc1 the results were CTSL1 counter 7, GSTO1 counter 1, PAD4 inh -2, PRMT1 FP inh 1 and TDP2 inh -4.
For Cc1cc(NC(=O)COc2cc(F)cc(F)c2)n(-c2ccccc2)n1 the results were PRMT1 FP inh 1 and TDP2 inh -3.
Screening N#Cc1c(NC(=O)c2ccc(Br)o2)n(-c2ccccc2)c2nc3ccccc3nc12 returned CTSL1 counter 11, GSTO1 counter 74*, PAD4 inh 36*, PRMT1 FP inh -2, TDP2 inh 28*, GSTO1 inh conf 85*, PAD4 confirm 20* and TDP2 inh conf 60*.
